Data on 35 compounds can be found in ChEMBL document CHEMBL1121557, “Chemistry, pharmacology, and structure-activity relationships with a new type of imidazolines exerting a specific bradycardic action at a cardiac site” (J Med Chem, 1980).

SMILES strings stand for the structures.

As a reminder, the pKa is the pH at which an ionisable group is half protonated. A low value points to a stronger acid or weaker base. One may read the logD as lipophilicity at a set pH, counting ionised and neutral species.

The test system of series [1] is Rattus norvegicus. Briefly: Dose required to decrease heart rate after iv injection to spinal rats. The series is classed as functional. An outline of the steps:
(§1)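 Male Chbb:THOM rats, 200–250 g, under pentobarbital sodium 50 mg/kg ip, atropine sulfate 1 mg/kg sc, trachea cannulated. Medulla cut at C1, brain destroyed, artificially ventilated. Jugular iv injections given cumulatively, dose doubled every 2 min, 3 doses per animal, top cumulative dose 10 mg/kg. ECG-triggered tachograph heart rate. D150 (dose lowering rate 150 beats/min) read graphically from log dose–response curves; n = 6 rats.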

The nature of series [2]: Dissociation constant (pKa). The series is classed as physicochemical.
The species named for series [3] is Rattus norvegicus. Put plainly: Evaluated for decreased heart rate in spinal rats, relative activity was determined. The series is classed as functional. In outline: as §1
A short description of series [4]: Partition coefficient (logD7.4). The following applies: octanol/water, pH 7.4.

Compound `Clc1cccc(Br)c1N(CC1CC1)C1=NCCN1` showed a D150 in the series on Rattus norvegicus [1] of 0.42 mg/kg. Also, the pKa in series [2] was determined as 10.8. This compound also yielded a Relative activity in the series filed under Rattus norvegicus [3] of 1.48. Moreover, in series [4], the logD is -0.79.

In the series on Rattus norvegicus [1], `CC(C)CN(C1=NCCN1)c1c(Br)cccc1Br` yielded a D150 of 1.35 mg/kg. Also, in series [2], the pKa amounted to 11. In the series listed under Rattus norvegicus [3], this compound had a Relative activity of 0.46. Moreover, the logD in series [4] was -0.64.

In the case of `Brc1cccc(Br)c1N(CC1CC1)C1=NCCCN1`, the D150 in the series on Rattus norvegicus [1] was found to be 1.1 mg/kg. In series [2], this compound gave a pKa of 12.4. In the series filed under Rattus norvegicus [3], this compound displayed a Relative activity of 0.56. Further, in series [4], the logD was -1.03.

`Brc1cccc(N(CC2CC2)C2=NCCN2)c1Br` came in with a D150 in the series on Rattus norvegicus [1] of 7.5 mg/kg. Moreover, the pKa in series [2] is 11.1. In addition, the Relative activity in the series listed under Rattus norvegicus [3] amounted to 0.083. The logD in series [4] is -0.41.

For the compound `CN(C1=NCCN1)c1c(Br)cccc1Br`, in the series with Rattus norvegicus [1], the D150 was 1.4 mg/kg. In addition, in series [2], the pKa came out at 10.7.

As for `Brc1cccc(Br)c1N(C1=NCCN1)C1CCCCC1`, the D150 with Rattus norvegicus [1] was determined as 2.6 mg/kg. The pKa in series [2] worked out at 11.3. The compound also showed a Relative activity in the series listed under Rattus norvegicus [3] of 0.24. The compound further came in with a logD in series [4] of 0.14.

`CCCCCN(C1=NCCN1)c1c(Br)cccc1Br` returned a D150 in the series with Rattus norvegicus [1] of 1.6 mg/kg. In series [2], this compound came in with a pKa of 11. For the same compound, the Relative activity in the series listed under Rattus norvegicus [3] is given as 0.39. Also, the logD in series [4] came out at 0.32.

Turning to `C=CCN(C1=NCCN1)c1c(Cl)cccc1Cl` [ALINIDINE], the D150 in the series on Rattus norvegicus [1] was 2.5 mg/kg. The same compound registered a pKa in series [2] of 10.4. The same compound registered a Relative activity in the series filed under Rattus norvegicus [3] of 0.25. In series [4], the logD is -1.66.

Take `C=CCCN(C1=NCCN1)c1c(Br)cccc1Br`: the D150 with Rattus norvegicus [1] came out at 1 mg/kg. This compound returned a pKa in series [2] of 11.2. This compound also showed a Relative activity in the series filed under Rattus norvegicus [3] of 0.62. For the same compound, in series [4], the logD is -0.63.

Compound `Brc1cccc(Br)c1N(Cc1cccs1)C1=NCCN1` had a D150 in the series with Rattus norvegicus [1] of 1.9 mg/kg. The same compound returned a pKa in series [2] of 10.5. The same compound yielded a Relative activity in the series listed under Rattus norvegicus [3] of 0.33. Also, in series [4], the logD is -0.1.

`C#CCN(C1=NCCN1)c1c(Br)cccc1Br` showed a D150 in the series with Rattus norvegicus [1] of 1.25 mg/kg. The same compound came in with a pKa in series [2] of 10.1. For the same compound, in the series listed under Rattus norvegicus [3], the Relative activity came to 0.5. Moreover, the log distribution coefficient (logD) in series [4] is -0.18.

On to `Brc1cccc(Br)c1N(CC1CCCC1)C1=NCCN1`, for which, in the series on Rattus norvegicus [1], the D150 is 1.3 mg/kg. In series [2], this compound showed a pKa of 10.9. Further, the Relative activity in the series filed under Rattus norvegicus [3] was 0.48. In addition, in series [4], the logD amounted to 0.32.

Take `Cc1cccc(Cl)c1N(CC1CC1)C1=NCCN1`: the D150 with Rattus norvegicus [1] is 1.85 mg/kg. The compound also registered a pKa in series [2] of 11.3. The same compound showed a Relative activity in the series listed under Rattus norvegicus [3] of 0.34. Also, the log distribution coefficient (logD) in series [4] was -0.99.

As to `CC(C)=CCN(C1=NCCN1)c1c(Br)cccc1Br`, in the series with Rattus norvegicus [1], the D150 is 3.5 mg/kg. For the same compound, in series [2], the pKa amounted to 10.8. In the series filed under Rattus norvegicus [3], this compound gave a Relative activity of 0.18. Moreover, in series [4], the logD was -0.14.

The compound `C=C(C)CCN(C1=NCCN1)c1c(Br)cccc1Br` had a D150 in the series with Rattus norvegicus [1] of 1.03 mg/kg. This compound also had a pKa in series [2] of 10.9. Moreover, the Relative activity in the series filed under Rattus norvegicus [3] was 0.6. Also, in series [4], the logD is 0.02.

As for `N=C(N)N(CC1CC1)c1c(Br)cccc1Br`, the D150 with Rattus norvegicus [1] was >10 mg/kg. Besides, in series [2], the pKa is 11.9. Also, the Relative activity in the series listed under Rattus norvegicus [3] is listed as <0.062. In addition, the logD in series [4] is -0.63.

In the series on Rattus norvegicus [1], `C/C=C/CN(C1=NCCN1)c1c(Br)cccc1Br` yielded a D150 of 0.7 mg/kg. The same compound registered a pKa in series [2] of 11. The Relative activity in the series listed under Rattus norvegicus [3] was 0.88. In series [4], the logD is -0.49.

Regarding `Fc1cccc(C(F)(F)F)c1N(CC1CC1)C1=NCCN1`, the D150 with Rattus norvegicus [1] turned out to be 1.8 mg/kg. In series [2], this compound had a pKa of 10.7. Further, the Relative activity in the series listed under Rattus norvegicus [3] is recorded as 0.34. Further, in series [4], the logD was -0.95.

Compound `Brc1ccccc1N(CC1CC1)C1=NCCN1` came in with a D150 in the series with Rattus norvegicus [1] of 4.4 mg/kg. For the same compound, the pKa in series [2] amounted to 11.2. Further, in the series filed under Rattus norvegicus [3], the Relative activity is recorded as 0.14. The logD in series [4] is -1.3.

In the series with Rattus norvegicus [1], `CC(C)CCN(C1=NCCN1)c1c(Br)cccc1Br` gave a D150 of 1.3 mg/kg. Besides, the pKa in series [2] came out at 10.9. The Relative activity in the series filed under Rattus norvegicus [3] was determined as 0.48. In series [4], this compound came in with a logD of 0.16.

Consider `Brc1ccc(Br)c(N(CC2CC2)C2=NCCN2)c1`, for which, in the series with Rattus norvegicus [1], the D150 is 5 mg/kg. In series [2], the pKa came to 11. In the series filed under Rattus norvegicus [3], this compound showed a Relative activity of 0.12. In series [4], the logD was -0.52.

`Fc1cccc(Cl)c1N(CC1CC1)C1=NCCN1` came in with a D150 with Rattus norvegicus [1] of 0.74 mg/kg. The pKa in series [2] came to 10.8. For the same compound, in the series listed under Rattus norvegicus [3], the Relative activity is on record as 0.84. The logD in series [4] is -0.98.

In the case of `Brc1ccc(N(CC2CC2)C2=NCCN2)cc1Br`, in the series on Rattus norvegicus [1], the D150 is reported as >>10 mg kg-1. Also, the Relative activity in the series listed under Rattus norvegicus [3] was <<0.062.

With `CCCN(C1=NCCN1)c1c(Br)cccc1Br`, the D150 with Rattus norvegicus [1] is 0.65 mg/kg. This compound also showed a pKa in series [2] of 11. In the series filed under Rattus norvegicus [3], this compound showed a Relative activity of 0.95. Besides, the logD in series [4] is -0.55.

Consider `C=CCN(C1=NCCN1)c1c(Br)cccc1Br`, for which, in the series on Rattus norvegicus [1], the D150 is 1.5 mg/kg. For the same compound, in series [2], the pKa amounted to 10.7. The compound also had a Relative activity in the series listed under Rattus norvegicus [3] of 0.41. Besides, in series [4], the logD is -0.75.

Regarding `C=C(C)CN(C1=NCCN1)c1c(Br)cccc1Br`, in the series with Rattus norvegicus [1], the D150 was determined as 2.1 mg/kg. This compound displayed a pKa in series [2] of 10.7. In addition, the Relative activity in the series filed under Rattus norvegicus [3] is recorded as 0.3. Also, the logD in series [4] was -0.66.

In the case of `CC(C)N(C1=NCCN1)c1c(Br)cccc1Br`, the D150 with Rattus norvegicus [1] amounted to 2.3 mg/kg. In addition, in series [2], the pKa was determined as 11.2. The Relative activity in the series filed under Rattus norvegicus [3] stood at 0.27. Also, the logD in series [4] is -0.82.

`Fc1cccc(F)c1N(CC1CC1)C1=NCCN1` returned a D150 in the series with Rattus norvegicus [1] of 4.8 mg/kg. For the same compound, the pKa in series [2] worked out at 10.3. The Relative activity in the series listed under Rattus norvegicus [3] was determined as 0.13. Further, the logD in series [4] is -1.41.

`Brc1cccc(Br)c1N(CC1CCC1)C1=NCCN1` had a D150 in the series on Rattus norvegicus [1] of 1.2 mg/kg. This compound had a pKa in series [2] of 10.9. Further, the Relative activity in the series listed under Rattus norvegicus [3] is 0.52. In series [4], the logD is -0.06.

As for `Brc1ccc(N(CC2CC2)C2=NCCN2)c(Br)c1`, the D150 with Rattus norvegicus [1] worked out at 10 mg/kg. The compound further displayed a pKa in series [2] of 11.2. In the series listed under Rattus norvegicus [3], the Relative activity worked out at 0.062. Also, the logD in series [4] is -0.31.

In turn, `Fc1cccc(Br)c1N(CC1CC1)C1=NCCN1` came in with a D150 in the series with Rattus norvegicus [1] of 1.5 mg/kg. The pKa in series [2] amounted to 10.7. The Relative activity in the series listed under Rattus norvegicus [3] is 0.41. In addition, the logD in series [4] was -1.03.

Compound `Brc1cccc(Br)c1N(C1=NCCN1)C1CCCC1` showed a D150 in the series on Rattus norvegicus [1] of 1 mg/kg. The compound also gave a pKa in series [2] of 11.2. The Relative activity in the series listed under Rattus norvegicus [3] is 0.62. For the same compound, the logD in series [4] is -0.29.

In turn, `Brc1cccc(Br)c1N(CC1CCCCC1)C1=NCCN1` gave a D150 in the series on Rattus norvegicus [1] of 6.5 mg/kg. The same compound showed a pKa in series [2] of 11.2. Moreover, the Relative activity in the series filed under Rattus norvegicus [3] is reported as 0.095. The logD in series [4] amounted to 0.27.

For `Brc1cccc(Br)c1N(Cc1ccccc1)C1=NCCN1`, the D150 in the series on Rattus norvegicus [1] turned out to be 2.5 mg/kg. For the same compound, the pKa in series [2] was determined as 10.4. This compound had a Relative activity in the series listed under Rattus norvegicus [3] of 0.25. Further, the logD in series [4] was -0.05.

Turning to `Clc1cccc(Cl)c1N(CC1CC1)C1=NCCN1`, in the series with Rattus norvegicus [1], the D150 was 0.65 mg/kg. This compound came in with a pKa in series [2] of 10.9. The compound also came in with a Relative activity in the series listed under Rattus norvegicus [3] of 0.95. In addition, the logD in series [4] is -0.92.
